pIC50: −log10 of the molar value. Values belong to the compound of their own block, whether it stands above or below them.
Assays:
Type in all cases: functional, cell-based
NCI-H596 = test: Antiproliferative activity against human NCI-H596 cells after 10 days; details: NCI-H596, 240 h
Outline: (§1)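 Broad cancer cell line panel (Eurofins Oncopanel, about 240 lines; mycoplasma negative, STR verified) grown in 2D culture and exposed to compound in a 10-day proliferation assay. The top concentration was 10 μM for the SMYD2 inhibitor series and 25 μM for the SMYD3 inhibitor. The proliferative IC50 is taken from concentration-response data, each value the mean of three biological replicates.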

NCI-H661 = test: Antiproliferative activity against human NCI-H661 cells after 10 days; details: NCI-H661, 240 h; outline: as §1
RD = test: Antiproliferative activity against human RD cells after 10 days; details: 240 h; outline: as §1
DMS-114 = test: Antiproliferative activity against human DMS-114 cells after 10 days; details: DMS-114, 240 h
Outline: (§2)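 10-day 2D proliferation screen of a broad cancer cell panel (about 240 lines, Eurofins Oncopanel). All lines were mycoplasma negative and STR verified. Compounds were dosed up to a top concentration of 10 μM or 25 μM, depending on the inhibitor. Anti-proliferative IC50 values are the average of three biological replicates.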

RPMI-6666 = test: Antiproliferative activity against human RPMI-6666 cells after 10 days; details: RPMI-6666, 240 h
HEC-1-A = test: Antiproliferative activity against human HEC-1-A cells after 10 days; details: 240 h; outline: as §2
[1] = Antiproliferative activity against human KHOS-240S cells after 10 days; details: 240 h; outline: as §1
BV-173 = test: Antiproliferative activity against human BV-173 cells after 10 days; details: BV-173, 240 h
Outline: (§3)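 Tested as part of a 240-line cancer cell panel (Eurofins Oncopanel); all lines were mycoplasma-negative and STR-verified. Cells were exposed to a compound concentration series in 2D culture for 10 days. The highest concentration was 10 μM or 25 μM, depending on the inhibitor. Antiproliferative IC50 was derived from the mean of three biological replicates.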

NCI-H508 = test: Antiproliferative activity against human NCI-H508 cells after 10 days; details: NCI-H508, 240 h; outline: as §1
HepG2 = test: Antiproliferative activity against human HepG2 cells after 10 days; details: HepG2, 240 h; outline: as §2
HMCB cell line = test: Antiproliferative activity against human HMCB cells after 10 days; details: 240 h; outline: as §2
DMS-273 = test: Antiproliferative activity against human DMS-273 cells after 10 days; details: DMS-273, 240 h; outline: as §2
COLO 201 = test: Antiproliferative activity against human COLO201 cells after 10 days; details: COLO 201, 240 h; outline: as §2
[2] = Antiproliferative activity against human RKOE6 cells after 10 days; details: RKOE6, 240 h
Outline: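 Tested in the Eurofins Oncopanel of about 240 cancer cell lines, all mycoplasma-negative and STR-verified. Cells were exposed to compound for 10 days in 2D culture, and a proliferative IC50 was derived from the concentration series. The highest concentration tested was 10 μM in the SMYD2 inhibitor screen and 25 μM in the SMYD3 inhibitor screen. Values are means of three biological replicates.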

SW13 = test: Antiproliferative activity against human SW13 cells after 10 days; details: SW13, 240 h
OE19 = test: Antiproliferative activity against human OE19 cells after 10 days; details: OE19, 240 h; outline: as §1
A-375 = test: Antiproliferative activity against human A-375 cells after 10 days; details: A-375, 240 h; outline: as §3
D283 Med = test: Antiproliferative activity against human D283 Med cells after 10 days; details: 240 h; outline: as §2
Hs-578T = test: Antiproliferative activity against human Hs 578T cells after 10 days; details: 240 h; outline: as §2
SiHa = test: Antiproliferative activity against human SiHa cells after 10 days; details: 240 h
SCC-9 = test: Antiproliferative activity against human SCC-9 cells after 10 days; details: SCC-9, 240 h
ChaGo-K-1 = test: Antiproliferative activity against human ChaGo-K-1 cells after 10 days; details: ChaGo-K-1, 240 h; outline: as §2
SW-620 = test: Antiproliferative activity against human SW620 cells after 10 days; details: SW-620, 240 h
SHP77 = test: Antiproliferative activity against human SHP77 cells after 10 days; details: SHP77, 240 h
HT-1080 = test: Antiproliferative activity against human HT-1080 cells after 10 days; details: HT-1080, 240 h; outline: as §2
SNU-423 = test: Antiproliferative activity against human SNU-423 cells after 10 days; details: SNU-423, 240 h
Raji = test: Antiproliferative activity against human Raji cells after 10 days; details: 240 h
K562 = test: Antiproliferative activity against human K562 cells after 10 days; details: K562, 240 h; outline: as §1
SW837 = test: Antiproliferative activity against human SW837 cells after 10 days; details: SW837, 240 h
ST486 = test: Antiproliferative activity against human ST486 cells after 10 days; details: ST486, 240 h
SK-OV-3 = test: Antiproliferative activity against human SK-OV-3 cells after 10 days; details: SK-OV-3, 240 h
U138-MG = test: Antiproliferative activity against human U138-MG cells after 10 days; details: 240 h
HT-1376 = test: Antiproliferative activity against human HT-1376 cells after 10 days; details: HT-1376, 240 h; outline: as §2
G-401 = test: Antiproliferative activity against human G-401 cells after 10 days; details: G-401, 240 h; outline: as §2
EB-3 = test: Antiproliferative activity against human EB-3 cells after 10 days; details: EB-3, 240 h; outline: as §2
5637 = test: Antiproliferative activity against human 5637 cells after 10 days; details: Homo sapiens, 5637, 240 h; outline: as §3
SK-NEP-1 = test: Antiproliferative activity against human SK-NEP-1 cells after 10 days; details: SK-NEP-1, 240 h
Hs 294T = test: Antiproliferative activity against human Hs 294T cells after 10 days; details: 240 h; outline: as §2
SW1417 = test: Antiproliferative activity against human SW1417 cells after 10 days; details: SW1417, 240 h
JAR = test: Antiproliferative activity against human JAR cells after 10 days; details: 240 h; outline: as §1
SK-N-DZ = test: Antiproliferative activity against human SK-N-DZ cells after 10 days; details: 240 h
MDA-MB-436 = test: Antiproliferative activity against human MDA-MB-436 cells after 10 days; details: MDA-MB-436, 240 h; outline: as §1
SW1463 = test: Antiproliferative activity against human SW1463 cells after 10 days; details: SW1463, 240 h
Calu-1 = test: Antiproliferative activity against human Calu-1 cells after 10 days; details: Calu-1, 240 h; outline: as §2
[3] = Antiproliferative activity against human OCUG-1 cells after 10 days; details: OCUG-1, 240 h; outline: as §1
A-427 = test: Antiproliferative activity against human A-427 cells after 10 days; details: A-427, 240 h; outline: as §3
639-V = test: Antiproliferative activity against human 639-V cells after 10 days; details: 240 h; outline: as §3
SW 962 = test: Antiproliferative activity against human SW 962 cells after 10 days; details: SW 962, 240 h

pIC50 (NCI-H596): 5.53
pIC50 (NCI-H661): 5.47
pIC50 (NCI-H508): 5.51
pIC50 (HepG2): 5.63
pIC50 (COLO 201): 5.97
pIC50 (SW13): 5.57
pIC50 (A-375): 5.72
pIC50 (SW-620): 5.51
pIC50 (HT-1080): 5.70
pIC50 (SNU-423): 5.95
pIC50 (Raji): 5.80
pIC50 (K562): 5.49
pIC50 (SW837): 5.43
pIC50 (SK-OV-3): 5.53
pIC50 (HT-1376): 5.63
pIC50 (SK-NEP-1): 5.50
pIC50 (SW1417): 5.49
pIC50 (SK-N-DZ): 5.42
pIC50 (MDA-MB-436): 5.52
pIC50 (SW1463): 5.51
pIC50 (Calu-1): 5.55
Compound: Cc1cn(CCN2CCN(c3ccccc3-c3cc(C#N)cc(C(=O)NCCCN4CCCC4)c3)CC2)c2ccccc12
pIC50 (RD): 6.02
pIC50 (DMS-114): 5.63
pIC50 (RPMI-6666): 5.54
pIC50 (HEC-1-A): 5.98
pIC50 [1]: 5.88
pIC50 (BV-173): 5.88
pIC50 (HMCB cell line): 5.54
pIC50 (DMS-273): 6.01
pIC50 [2]: 5.97
pIC50 (OE19): 5.60
pIC50 (D283 Med): 5.60
pIC50 (Hs-578T): 5.21
pIC50 (SiHa): 5.49
pIC50 (SCC-9): 5.93
pIC50 (ChaGo-K-1): 5.91
pIC50 (SHP77): 5.78
pIC50 (ST486): 6.02
pIC50 (U138-MG): 5.34
pIC50 (G-401): 6.04
pIC50 (EB-3): 6.48
pIC50 5637: 5.17
pIC50 (Hs 294T): 5.61
pIC50 (JAR): 5.54
pIC50 [3]: 5.63
pIC50 (A-427): 5.87
pIC50 (639-V): 5.94
pIC50 (SW 962): 5.47

pIC50 (NCI-H596): < 5.00
pIC50 (NCI-H661): < 5.00
pIC50 (NCI-H508): < 5.00
pIC50 (HepG2): < 5.00
pIC50 (COLO 201): < 5.00
pIC50 (SW13): < 5.00
pIC50 (A-375): < 5.00
pIC50 (SW-620): < 5.00
pIC50 (HT-1080): < 5.00
pIC50 (SNU-423): < 5.00
pIC50 (Raji): < 5.00
pIC50 (K562): < 5.00
pIC50 (SW837): < 5.00
pIC50 (SK-OV-3): < 5.00
pIC50 (HT-1376): < 5.00
pIC50 (SK-NEP-1): < 5.00
pIC50 (SW1417): < 5.00
pIC50 (SK-N-DZ): < 5.00
pIC50 (MDA-MB-436): < 5.00
pIC50 (SW1463): < 5.00
pIC50 (Calu-1): < 5.00
Compound: O=C(NC1CN(Cc2cnn(Cc3ccccc3)c2)C1)c1cn(C2CC2)nn1
pIC50 (RD): < 5.00
pIC50 (DMS-114): < 5.00
pIC50 (RPMI-6666): < 5.00
pIC50 (HEC-1-A): < 5.00
pIC50 [1]: < 5.00
pIC50 (BV-173): < 5.00
pIC50 (HMCB cell line): < 5.00
pIC50 (DMS-273): < 5.00
pIC50 [2]: < 5.00
pIC50 (OE19): < 5.00
pIC50 (D283 Med): < 5.00
pIC50 (Hs-578T): < 5.00
pIC50 (SiHa): < 5.00
pIC50 (SCC-9): < 5.00
pIC50 (ChaGo-K-1): < 5.00
pIC50 (SHP77): < 5.00
pIC50 (ST486): < 5.00
pIC50 (U138-MG): < 5.00
pIC50 (G-401): < 5.00
pIC50 (EB-3): < 5.00
pIC50 5637: < 5.00
pIC50 (Hs 294T): < 5.00
pIC50 (JAR): < 5.00
pIC50 [3]: < 5.00
pIC50 (A-427): < 5.00
pIC50 (639-V): < 5.00
pIC50 (SW 962): < 5.00

— ChEMBL document CHEMBL5674880 (PLoS One, 2018)
